The source of these data is ChEMBL document CHEMBL4706606, “Re-evaluating pretomanid analogues for Chagas disease: Hit-to-lead studies reveal both in vitro and in vivo trypanocidal efficacy” (Eur J Med Chem, 2020).

Each structure is given as a SMILES string. ≈ marks a conversion by molar mass, not a printed value. Calls of active or inactive are those of the source. Some results are limits rather than exact numbers.

The nature of series [1]: Selectivity index, ratio of IC50 for cytotoxicity against rat L6 cells to IC50 for antitrypanosomal activity against Trypanosoma cruzi Tulahuen strain C2C4 amastigotes infected in rat L6 cells.
Series [2] concerns L6. In words: Cytotoxicity against rat L6 cells assessed as reduction in cell viability incubated for 72 hrs by alamar blue assay. It is filed as ADME, cell-based. The note with it: L6, 72 h.
The nature of series [3]: Kinetic solubility of compound in water sonicated for 15 mins by HPLC analysis.
The nature of series [4]: Plasma concentration in Swiss mouse at 50 mg/kg, po measured upto 24 hrs by LC-MS/MS analysis.
Series [5] in a line: Half life in human liver microsomes incubated for 60 mins.
The subject of series [6] is Trypanosoma cruzi. In words: Antitrypanosomal activity against Trypanosoma cruzi amastigotes assessed as inhibition of parasite growth at 10 ug/ml relative to control.
In series [7] the test system is Trypanosoma cruzi. In words: Antitrypanosomal activity against Trypanosoma cruzi Tulahuen strain C2C4 amastigotes infected in rat L6 cells assessed as inhibition of parasite growth incubated for 96 hrs by chlorophenol red-fl-D-galactopyranoside based colorimetric analysis. It counts as functional, organism-based. The note with it: for IC50: Tulahuen strain C2C4, L6, 96 h; for IC90: Tulahuen strain C2C4, L6, time 96 hrs. Put shortly: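 Tulahuen strain TcVI T. cruzi expressing β-galactosidase, grown in L6 rat skeletal myoblast host cells. IC50/IC90 growth inhibition. Each value is the mean of ≥2 independent determinations using fresh sample stock.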

The target in series [8] is Cytochrome P450 3A4 (Homo sapiens, UniProt P08684). In words: Inhibition of CYP3A4 in human liver microsome using testosterone as substrate. Background: Liver microsomes are a subcellular fraction often used to study metabolism.
Cytochrome P450 3A4, sequence (P08684 whole entry): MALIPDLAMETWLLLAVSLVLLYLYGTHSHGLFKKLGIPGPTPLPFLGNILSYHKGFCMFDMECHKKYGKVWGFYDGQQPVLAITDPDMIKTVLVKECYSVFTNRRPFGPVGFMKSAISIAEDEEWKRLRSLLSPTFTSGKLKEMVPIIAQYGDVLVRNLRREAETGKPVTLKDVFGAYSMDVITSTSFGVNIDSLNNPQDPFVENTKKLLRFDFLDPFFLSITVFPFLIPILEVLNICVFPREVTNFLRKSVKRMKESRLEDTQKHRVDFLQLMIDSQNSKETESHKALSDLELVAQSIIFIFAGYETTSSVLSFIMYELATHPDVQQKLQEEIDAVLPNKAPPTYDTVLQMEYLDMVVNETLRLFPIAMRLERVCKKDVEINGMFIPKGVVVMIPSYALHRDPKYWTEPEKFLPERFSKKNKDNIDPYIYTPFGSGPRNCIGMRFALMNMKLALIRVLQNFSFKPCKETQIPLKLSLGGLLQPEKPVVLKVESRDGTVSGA
Series [9] can be described thus: Cytotoxicity against rat 3T3 cells assessed as reduction in cell viability incubated for 72 hrs by alamar blue assay. It is filed as ADME, cell-based. The following applies: NIH3T3, 72 h. For orientation: Alamar Blue is a resazurin reagent that responds to reducing activity.
Series [10] relates to Trypanosoma cruzi. In words: Antitrypanosomal activity against Trypanosoma cruzi Tulahuen strain C2C4 amastigotes infected in […] cells assessed as reduction in parasite growth incubated for 48 hrs by chlorophenol red-fl-D-galactopyranoside based colorimetric analysis relative to control. It is filed as functional.
Series [11] can be described thus: Inhibition of Trypanosoma cruzi Tulahuen C4 strain CYP51 expressed in Escherichia coli by fluorescence based assay.
In series [12] the test system is Trypanosoma cruzi. In words: Antitrypanosomal activity against Trypanosoma cruzi Tulahuen strain C2C4 amastigotes infected in […] cells assessed as reduction in parasite growth incubated for 48 hrs by chlorophenol red-fl-D-galactopyranoside based colorimetric analysis. It counts as functional, organism-based. The following applies: for IC50: Tulahuen strain C2C4, NIH3T3, 48 h; for IC90: Tulahuen strain C2C4, NIH3T3, time 48 hrs.

Series [13] concerns Trypanosoma cruzi. In words: Antitrypanosomal activity against Trypanosoma cruzi Y strain amastigotes infected in U2OS cells assessed as inhibition of parasite growth at 0.37 ug/ml by image-based assay relative to control.
Series [14] in a line: Selectivity index, ratio of IC50 for cytotoxicity against rat 3T3 cells to IC50 for antitrypanosomal activity against Trypanosoma cruzi Tulahuen strain C2C4 amastigotes infected in rat 3T3 cells. The following applies: 3T3 cells.
The test system of series [15] is Trypanosoma cruzi. In words: Antitrypanosomal activity against bloodstream trypomastigotes form of Trypanosoma cruzi Tulahuen strain C2C4 infected in Swiss mouse assessed as reduction in parasitemia at 20 mg/kg, po qd administered for 20 days starting from day 8 post infection followed by cyclophosphamide induced immunosuppression […] and measured for 51 days by neubauer haemocytometer based microscopic analysis. It is filed as functional, organism-based. The note with it: time 20.0 day. In outline:
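Same infection (female Swiss mice, 5 x 10⁴ trypomastigotes ip) and 20-day oral course from day 8 p.i. After 10 days' rest, mice with very low or undetectable parasitemia got three cycles of cyclophosphamide, 50 mg/kg ip daily for 4 days then 3 days' rest, starting day 37 p.i. Blood parasitemia checked on days 37, 44, 51 and 58 p.i. by haemocytometer, with PCR detection also used.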

The subject of series [16] is Trypanosoma cruzi. In words: Antitrypanosomal activity against bloodstream trypomastigotes form of Trypanosoma cruzi Tulahuen strain C2C4 infected in Swiss mouse assessed as reduction in parasitemia at 20 mg/kg, po qd administered for 20 days starting from day 8 post infection and measured for 28 days by neubauer haemocytometer based microscopic analysis. The following applies: time 20.0 day. It is filed as functional, organism-based. Put shortly: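 Female Swiss mice, 5 per group, infected intraperitoneally with 5 x 10⁴ bloodstream trypomastigotes (Tulahuen). Oral dosing once daily for 20 days from day 8 p.i., with the commercial formulation diluted in water for injection. Tail blood (3 μL) taken on days 8 (predose), 9, 12, 14, 16, 19, 21 and 28 p.i., diluted 1:10 in red cell lysis buffer and counted by haemocytometer.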

The subject of series [17] is Trypanosoma cruzi. In words: Antitrypanosomal activity against bloodstream trypomastigotes form of Trypanosoma cruzi CL Brener infected in BALB/c mouse assessed as reduction in parasite in caecum at 50 mg/kg, po qd administered for 5 days starting from day 114 post infection followed by cyclophosphamide induced immunosuppression on days 135, 139 and 143 post infection and measured for 149 days by bioluminescence analysis. It is filed as functional, organism-based. The following applies: time 5.0 day. In outline: (§1)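 Female BALB/c mice, 8 weeks old, ~18 g, 5 per group. Infected i.p. with 10^3 bloodstream trypomastigotes of bioluminescent CL Brener (pTRIX2-RE9h). From day 114 p.i., oral dosing once daily for 5 days: reference drugs at 100 mg/kg in HPMC-SV with 5% DMSO, PEG400 vehicle at 50 mg/kg. Cyclophosphamide 200 mg/kg i.p. on days 135, 139 and 143. Final imaging day 149. Ex vivo organ bioluminescence days 149-151.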

A short description of series [18]: Thermodynamic solubility of compound in PEG400. It counts as physicochemical.
The test system of series [19] is Trypanosoma cruzi. In words: Antitrypanosomal activity against bloodstream trypomastigotes form of Trypanosoma cruzi CL Brener infected in BALB/c mouse assessed as reduction in parasitemia at 50 mg/kg, po administered 5 days after 114 days post infection followed by cyclophosphamide induced immunosuppression on day 143 post infection and measured for 149 days by bioluminescence analysis. It is filed as functional, organism-based. The following applies: time 5.0 day. In outline: as §1

For series [20], the system named is Trypanosoma cruzi. In words: Antitrypanosomal activity against bloodstream trypomastigotes form of Trypanosoma cruzi CL Brener infected in BALB/c mouse assessed as reduction of parasite in small intestine at 50 mg/kg, po qd administered for 5 days starting from day 114 post infection followed by cyclophosphamide induced …. It is filed as functional, organism-based. The note with it: time 5.0 day.

Series [21] has as its system Trypanosoma cruzi. In words: Antitrypanosomal activity against bloodstream trypomastigotes form of Trypanosoma cruzi CL Brener infected in BALB/c mouse assessed as reduction of parasite in mouth/nasal region at 50 mg/kg, po qd administered for 5 days starting from day 114 post infection followed by cyclophosphamide induced …. The note with it: time 5.0 day. It is filed as functional, organism-based.

Series [22] has as its system Trypanosoma cruzi. In words: Antitrypanosomal activity against bloodstream trypomastigotes form of Trypanosoma cruzi Tulahuen strain C2C4 infected in Swiss mouse assessed as reduction in parasitemia at 50 mg/kg, po qd administered for 20 days starting from day 8 post infection and measured for 28 days by neubauer haemocytometer based microscopic analysis. It is filed as functional, organism-based. The note with it: time 20.0 day. In outline: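 Female Swiss mice, 5 per group, infected i.p. with 5 x 10^4 bloodstream trypomastigotes (Tulahuen). Oral dosing once daily for 20 days from day 8 p.i., vehicle HPMC-SV with 5% DMSO. Tail blood, 3 μL diluted 1:10 in RBC lysis, counted by haemocytometer on days 8–28 p.i.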

The subject of series [23] is Trypanosoma cruzi. In words: Antitrypanosomal activity against Trypanosoma cruzi Y strain amastigotes infected in U2OS cells assessed as inhibition of parasite growth at 3.3 ug/ml by image-based assay relative to control.

For `O=[N+]([O-])c1cn2c(n1)OC[C@@H](OCc1ccc(-c3ccc(C(F)(F)F)cc3Cl)cc1)C2`, in series [1], the selectivity ratio was determined as 9.2. Further, the IC50 – broadly, the midpoint of a concentration-inhibition curve – in series [2] is 34000 nM; in series [7], 3700 nM; in series [8], > 20000 nM. In series [3], the solubility (kinetic) (usually the concentration staying in solution when a stock, usually in DMSO, is diluted into the medium) at 0.25 h is 0.48 µg/mL (≈ 1.06 µM). The molecule further gave a concentration at 24 h in [4] of 9.1 µM. In addition, the half-life – broadly, the time needed for the level to fall by half in the phase considered – at 1 h in series [5] was > 4.17 h. Further, the inhibition – broadly, the drop in the measured response relative to a control, in per cent – at 10 µg/mL in [6] was found to be 94%. Besides, the IC90 (commonly the concentration needed for an effect of 90%) in series [7] was 8000 nM.
On to `O=[N+]([O-])c1cn2c(n1)OC[C@@H](OCC#Cc1ccc(-c3ccc(OC(F)(F)F)cc3)cn1)C2`, for which the IC50 is > 37000 nM in series [9]; > 100000 nM in series [2]; > 10000 nM in series [11]; 730 nM in series [12]; 320 nM in series [7]. The selectivity ratio in series [1] is > 313; in series [14] it was > 51. Also, in series [10], the “%max” value amounted to 99%. Further, the kinetic solubility at 0.25 h in series [3] is 0.49 µg/mL (≈ 1.06 µM). Moreover, the IC90 came out at 1000 nM in series [12] and 990 nM in series [7]. Moreover, the half-life at 1 h in series [5] was > 4.17 h. Further, the inhibition at 0.37 µg/mL in [13] was found to be 44%.
On to `CC[C@@H]([C@H](C)O)n1ncn(-c2ccc(N3CCN(c4ccc(OC[C@@H]5CO[C@@](Cn6cncn6)(c6ccc(F)cc6F)C5)cc4)CC3)cc2)c1=O` [POSACONAZOLE], for which the result in series [15] and in series [16] was Active. The IC50 in series [9] is > 1000 nM; in [11], 52 nM; in series [12], 1.2 nM. For the same molecule, the “%max” value in series [10] is given as 85%. Further, the IC90 in series [12] came to 4.9 nM. The selectivity ratio in [14] is > 833.
For `O=[N+]([O-])c1cn2c(n1)OC[C@H](Oc1ccc(OC(F)(F)F)cc1)C2`, the outcome in series [17], in series [19], in series [20] and in series [21] was Active. For the same molecule, the IC50 is > 73000 nM in series [9]; > 100000 nM in [2]; > 10000 nM in [11]; 1200 nM in series [12]; 400 nM in series [7]. Moreover, the selectivity ratio in [1] was > 250; in series [14] it was > 61. Also, the “%max” value in series [10] was 99%. Besides, in series [18], the thermodynamic solubility – broadly, solubility found after equilibrating the solid with the medium – was 21000 µg/mL (≈ 60800 µM). Moreover, the results for the IC90 in series [12] and in series [7] were 1700 nM and 1000 nM, respectively. Also, the concentration at 24 h in series [4] was 11 µM.
Regarding `CC1(COc2ccc(OC(F)(F)F)cc2)CCn2cc([N+](=O)[O-])nc2O1` (configuration not stated), in [22], the result was Active. In addition, in [10], the “%max” value is reported as 100%. In addition, in series [12], the IC90 is 1000 nM. Besides, the inhibition at 3.3 µg/mL in series [23] was determined as 52%. Further, in series [7], the IC50 amounted to 450 nM and the IC90 was found to be 930 nM.
